# Test results as given in ChEMBL document CHEMBL1138485, “Discovery of inducible nitric oxide synthase (iNOS) inhibitor development candidate KD7332, part 1: Identification of a novel, potent, and selective series of quinolinone iNOS dimerization inhibitors that are orally active in rodent pain models” (J Med Chem, 2009).
# Experiments:
# [1] = biological target: T1, Nitric oxide synthase, inducible (Homo sapiens, UniProt P35228); assay: Inhibition of human iNOS expressed in HEK293 cells assessed as NO production at 100 uM by transient transfection assay; type: cell-based
# T1 sequence (P35228 whole entry): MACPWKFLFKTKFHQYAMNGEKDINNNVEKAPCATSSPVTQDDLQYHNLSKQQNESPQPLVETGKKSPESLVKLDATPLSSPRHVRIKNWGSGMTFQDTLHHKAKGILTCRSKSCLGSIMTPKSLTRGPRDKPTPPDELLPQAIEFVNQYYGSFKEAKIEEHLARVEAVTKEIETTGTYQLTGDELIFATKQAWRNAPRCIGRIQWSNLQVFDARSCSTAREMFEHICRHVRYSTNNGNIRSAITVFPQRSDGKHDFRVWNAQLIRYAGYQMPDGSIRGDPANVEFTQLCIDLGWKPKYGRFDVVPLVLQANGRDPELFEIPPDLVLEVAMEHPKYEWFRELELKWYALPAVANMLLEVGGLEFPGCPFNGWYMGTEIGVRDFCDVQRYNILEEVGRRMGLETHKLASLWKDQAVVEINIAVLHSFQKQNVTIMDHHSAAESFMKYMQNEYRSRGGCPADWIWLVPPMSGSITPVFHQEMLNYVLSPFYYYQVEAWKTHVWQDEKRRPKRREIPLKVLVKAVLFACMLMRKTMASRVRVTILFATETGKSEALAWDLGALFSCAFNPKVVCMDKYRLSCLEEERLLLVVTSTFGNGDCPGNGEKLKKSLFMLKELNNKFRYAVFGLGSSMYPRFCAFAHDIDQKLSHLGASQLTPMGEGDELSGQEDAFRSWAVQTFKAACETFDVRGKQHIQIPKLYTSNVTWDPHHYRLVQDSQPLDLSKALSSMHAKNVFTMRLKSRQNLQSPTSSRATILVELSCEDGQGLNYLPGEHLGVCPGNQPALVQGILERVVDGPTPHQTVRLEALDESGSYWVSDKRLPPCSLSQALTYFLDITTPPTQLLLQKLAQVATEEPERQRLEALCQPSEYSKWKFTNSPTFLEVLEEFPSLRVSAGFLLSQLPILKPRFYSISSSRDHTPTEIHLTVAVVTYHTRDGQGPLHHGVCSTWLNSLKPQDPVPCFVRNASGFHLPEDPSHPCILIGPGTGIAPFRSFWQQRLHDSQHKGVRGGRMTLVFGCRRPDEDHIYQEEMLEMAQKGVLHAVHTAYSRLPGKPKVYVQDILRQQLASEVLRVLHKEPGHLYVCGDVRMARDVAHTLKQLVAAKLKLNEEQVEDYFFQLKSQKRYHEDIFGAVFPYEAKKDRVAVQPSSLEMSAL
# [2] = biological target: T1, Nitric oxide synthase, inducible; assay: Inhibition of human iNOS expressed in HEK293 cells assessed as NO production by transient transfection assay; type: cell-based
# In short: (§1)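 HEK293 cells grown to ~70% confluence in DMEM/10% FBS with pen/strep. Cells transiently transfected with 10 µg human or murine iNOS plasmid (Fugene 6), 4 h at 37 °C, 10% CO2. Trypsinized, plated at 5 × 10⁵ cells/mL and dosed at once; 1400W 100 µM final as positive control. After 18 h, NO read as DAN fluorescence (10 µg/mL, 20 min RT, then NaOH). EC50 from 3 runs, 10-point curves, n = 8/point.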
# Nitric oxide synthase 3 = biological target: T2, Nitric oxide synthase 3 (Homo sapiens, UniProt P29474); assay: Inhibition of human eNOS expressed in HEK293 cells assessed as NO production by transient transfection assay; type: cell-based
# T2 sequence (P29474 whole entry): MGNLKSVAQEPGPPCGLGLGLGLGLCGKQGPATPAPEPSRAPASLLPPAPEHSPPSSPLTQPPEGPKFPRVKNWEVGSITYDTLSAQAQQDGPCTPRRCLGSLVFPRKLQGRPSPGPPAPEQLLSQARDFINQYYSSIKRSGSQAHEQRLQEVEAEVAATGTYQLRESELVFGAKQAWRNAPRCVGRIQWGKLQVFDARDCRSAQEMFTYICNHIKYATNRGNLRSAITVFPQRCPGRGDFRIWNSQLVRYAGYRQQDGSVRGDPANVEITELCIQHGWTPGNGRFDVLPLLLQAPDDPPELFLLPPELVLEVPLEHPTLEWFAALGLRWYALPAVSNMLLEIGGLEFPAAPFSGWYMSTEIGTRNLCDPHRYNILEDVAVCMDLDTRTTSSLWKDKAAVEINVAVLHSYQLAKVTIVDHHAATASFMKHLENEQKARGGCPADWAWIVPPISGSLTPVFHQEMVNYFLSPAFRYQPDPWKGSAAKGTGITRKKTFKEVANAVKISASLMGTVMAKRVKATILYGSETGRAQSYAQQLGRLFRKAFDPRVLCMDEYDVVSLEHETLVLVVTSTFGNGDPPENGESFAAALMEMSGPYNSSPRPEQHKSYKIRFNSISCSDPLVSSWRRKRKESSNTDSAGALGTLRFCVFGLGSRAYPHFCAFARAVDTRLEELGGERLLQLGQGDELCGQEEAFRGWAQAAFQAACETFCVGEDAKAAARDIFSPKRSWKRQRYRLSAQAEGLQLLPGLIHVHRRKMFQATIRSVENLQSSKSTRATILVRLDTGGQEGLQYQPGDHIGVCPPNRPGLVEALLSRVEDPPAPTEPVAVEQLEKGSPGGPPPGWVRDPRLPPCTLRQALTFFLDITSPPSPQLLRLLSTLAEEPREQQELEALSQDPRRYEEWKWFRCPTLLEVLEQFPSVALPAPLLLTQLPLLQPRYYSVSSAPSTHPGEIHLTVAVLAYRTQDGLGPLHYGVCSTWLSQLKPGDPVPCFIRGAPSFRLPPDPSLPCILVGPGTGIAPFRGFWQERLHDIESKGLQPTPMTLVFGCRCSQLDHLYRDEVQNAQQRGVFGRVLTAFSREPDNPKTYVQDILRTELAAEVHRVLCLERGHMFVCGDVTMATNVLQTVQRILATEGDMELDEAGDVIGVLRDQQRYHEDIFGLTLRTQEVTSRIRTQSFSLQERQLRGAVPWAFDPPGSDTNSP
# In short: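 HEK293 cells grown to ~70% confluence in DMEM/10% FBS with pen/strep, transfected with 15 µg human eNOS plasmid plus Fugene 6 (3:1 µL:µg), 4 h at 37 °C, 10% CO2. Cells replated at 5 × 10⁵/mL, compound added at once, 24 h incubation, then A23187 (83 nM final). After 18 h, NO read by DAN fluorescence.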
# Mus musculus = assay: Reduction of plasma nitrate level in LPS-challenged BALB/c mouse at 30 mg/kg, po; type: functional; design: scale not given: the % may be the effect or the level left
# In short: (§2)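 Male Balb/c mice were dosed by oral gavage (90% PEG/5% Tween 80/5% PVP + 90% CMC (0.5% w/v)) at t = 0 h, 30 mg/kg for single-dose lines. LPS 10 mg/kg ip in 0.9% NaCl followed immediately. At 6 h, EDTA plasma was taken for nitrate and drug levels. Nitrate reduction is relative to vehicle; ED50 came from full oral dose-response.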
# [3] = biological target: T3, Nitric oxide synthase, inducible (Mus musculus, UniProt P29477); assay: Inhibition of mouse iNOS expressed in HEK293 cells assessed as NO production in by transient transfection assay; type: cell-based; in short: as §1
# T3 sequence (P29477 whole entry): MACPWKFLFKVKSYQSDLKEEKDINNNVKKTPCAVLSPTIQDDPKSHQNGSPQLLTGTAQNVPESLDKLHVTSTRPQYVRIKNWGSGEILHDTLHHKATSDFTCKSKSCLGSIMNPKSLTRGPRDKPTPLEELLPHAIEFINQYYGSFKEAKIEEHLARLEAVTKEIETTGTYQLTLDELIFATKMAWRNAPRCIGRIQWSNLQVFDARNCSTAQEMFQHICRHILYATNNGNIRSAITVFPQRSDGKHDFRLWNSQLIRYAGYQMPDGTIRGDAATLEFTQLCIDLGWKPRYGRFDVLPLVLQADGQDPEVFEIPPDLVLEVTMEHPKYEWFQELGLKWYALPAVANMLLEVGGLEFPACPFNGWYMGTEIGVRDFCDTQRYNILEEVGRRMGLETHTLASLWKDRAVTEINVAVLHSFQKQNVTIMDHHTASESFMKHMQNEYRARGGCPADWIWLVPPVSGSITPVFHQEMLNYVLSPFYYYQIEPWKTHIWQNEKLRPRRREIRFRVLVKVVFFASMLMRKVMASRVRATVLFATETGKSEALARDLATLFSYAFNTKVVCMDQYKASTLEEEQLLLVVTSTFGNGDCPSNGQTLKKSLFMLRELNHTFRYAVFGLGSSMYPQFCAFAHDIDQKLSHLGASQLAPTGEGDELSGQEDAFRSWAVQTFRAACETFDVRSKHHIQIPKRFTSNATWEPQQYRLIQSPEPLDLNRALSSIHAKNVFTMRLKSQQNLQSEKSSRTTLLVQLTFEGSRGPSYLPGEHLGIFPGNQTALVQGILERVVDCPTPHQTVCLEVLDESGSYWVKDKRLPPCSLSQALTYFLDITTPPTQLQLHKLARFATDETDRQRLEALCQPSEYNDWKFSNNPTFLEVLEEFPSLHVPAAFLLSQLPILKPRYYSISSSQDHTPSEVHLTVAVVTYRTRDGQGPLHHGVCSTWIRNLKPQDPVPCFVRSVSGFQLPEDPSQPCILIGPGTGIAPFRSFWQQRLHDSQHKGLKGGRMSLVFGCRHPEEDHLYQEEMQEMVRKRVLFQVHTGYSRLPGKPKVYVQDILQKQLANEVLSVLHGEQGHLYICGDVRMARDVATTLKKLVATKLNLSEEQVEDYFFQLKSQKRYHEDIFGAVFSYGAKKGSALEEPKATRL
# Nitric oxide synthase 1 [4] = biological target: T4, Nitric oxide synthase 1 (Homo sapiens, UniProt P29475); assay: Inhibition of human nNOS expressed in HEK293 cells assessed as NO production by transient transfection assay; type: cell-based
# T4 sequence (P29475 whole entry): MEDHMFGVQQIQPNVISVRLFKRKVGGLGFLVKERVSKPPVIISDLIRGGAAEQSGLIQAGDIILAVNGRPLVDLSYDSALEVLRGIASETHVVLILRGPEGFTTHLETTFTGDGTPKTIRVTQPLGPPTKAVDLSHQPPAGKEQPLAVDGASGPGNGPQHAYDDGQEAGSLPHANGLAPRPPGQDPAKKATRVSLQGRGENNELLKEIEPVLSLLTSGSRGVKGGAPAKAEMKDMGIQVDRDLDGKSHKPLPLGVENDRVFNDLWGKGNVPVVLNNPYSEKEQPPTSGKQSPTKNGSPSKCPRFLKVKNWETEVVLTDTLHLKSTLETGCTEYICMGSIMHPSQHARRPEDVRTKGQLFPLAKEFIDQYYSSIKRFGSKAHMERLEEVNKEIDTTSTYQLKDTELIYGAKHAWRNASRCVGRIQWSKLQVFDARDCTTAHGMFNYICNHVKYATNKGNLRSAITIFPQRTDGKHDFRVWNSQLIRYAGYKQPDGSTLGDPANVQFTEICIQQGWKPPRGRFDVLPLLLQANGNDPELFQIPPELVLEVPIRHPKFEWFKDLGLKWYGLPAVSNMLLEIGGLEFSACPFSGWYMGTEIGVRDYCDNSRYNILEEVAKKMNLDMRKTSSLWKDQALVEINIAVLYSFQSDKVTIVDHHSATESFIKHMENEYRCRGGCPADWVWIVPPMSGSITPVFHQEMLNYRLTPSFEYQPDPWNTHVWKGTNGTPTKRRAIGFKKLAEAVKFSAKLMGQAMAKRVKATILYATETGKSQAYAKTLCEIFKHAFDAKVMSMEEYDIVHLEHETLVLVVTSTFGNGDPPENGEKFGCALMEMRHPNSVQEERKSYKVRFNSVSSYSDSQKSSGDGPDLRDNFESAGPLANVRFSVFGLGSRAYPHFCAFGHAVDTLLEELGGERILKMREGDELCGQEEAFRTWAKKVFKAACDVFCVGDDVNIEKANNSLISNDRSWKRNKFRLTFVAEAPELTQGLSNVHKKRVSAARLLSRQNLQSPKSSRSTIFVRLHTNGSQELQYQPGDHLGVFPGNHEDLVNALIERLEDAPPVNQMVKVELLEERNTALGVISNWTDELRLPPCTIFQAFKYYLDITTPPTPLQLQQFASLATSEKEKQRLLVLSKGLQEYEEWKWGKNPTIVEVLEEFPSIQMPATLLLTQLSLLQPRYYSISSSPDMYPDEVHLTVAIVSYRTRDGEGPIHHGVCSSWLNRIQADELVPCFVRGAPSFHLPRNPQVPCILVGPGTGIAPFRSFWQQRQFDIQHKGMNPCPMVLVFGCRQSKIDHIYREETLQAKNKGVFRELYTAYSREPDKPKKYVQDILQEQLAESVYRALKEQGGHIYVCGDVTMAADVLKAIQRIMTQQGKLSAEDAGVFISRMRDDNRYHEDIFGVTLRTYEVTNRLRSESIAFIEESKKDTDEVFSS
# [5] = biological target: T5, Nitric oxide synthase 3 (Homo sapiens) (UniProt P29474); assay: Inhibition of human eNOS expressed in HEK293 cells assessed as NO production at 100 uM by transient transfection assay relative to BBS-4; type: cell-based
# T5 sequence (whole entry): T2 sequence (P29474 whole entry)
# In short: (§3)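 HEK293 cells transiently transfected with human eNOS (15 µg plasmid) or nNOS (10 µg plasmid), Fugene 6 at 3:1 µL:µg, 4 h at 37 °C, 10% CO2. Plated at 5 × 10⁵ cells/mL with compound; SEITU 100 µM final as positive control. After 24 h, activated with A23187 (83 nM final, eNOS) or ionomycin (30 µM final, nNOS). After 18 h more, NO read by DAN fluorescence. Inhibition is relative to the maximal inhibition by the control dimerization inhibitor. 3 runs, 10-point curves, n = 3/point.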
# Nitric oxide synthase 1 [6] = biological target: T4, Nitric oxide synthase 1; assay: Inhibition of human nNOS expressed in HEK293 cells assessed as NO production at 10 uM by transient transfection assay relative to BBS-4; type: cell-based; in short: as §3
# [7] = Drug level in LPS-challenged BALB/c mouse plasma at 30 mg/kg, po after 6 hrs; type: ADME, organism-based; design: dose 30 mg/kg, route oral; in short: as §2
SMILES,inhibition [1] [%],EC50 [2] [nM],EC50 (Nitric oxide synthase 3) [nM],Activity (Mus musculus) [%],EC50 [3] [nM],EC50 (Nitric oxide synthase 1 [4]) [nM],inhibition [5] [%],inhibition (Nitric oxide synthase 1 [6]) [%],concentration at 6 h [7] [ng/mL]
Cc1ncsc1C(=O)N(Cc1cc[nH]c(=O)c1)c1cccc(Cl)c1,< 50,> 100000,–,–,–,–,–,–,–
COc1cc(CN(C(=O)c2scnc2C)c2cccc(Cl)c2)c2cccc(F)c2n1,< 50,> 100000,–,–,–,–,–,–,–
Cc1ncsc1C(=O)N(Cc1cc(=O)n(C)c2c(F)cccc12)c1cccc(Cl)c1,< 50,> 100000,–,–,–,–,–,–,–
Cc1ncsc1C(=O)N(Cc1c(F)c(=O)[nH]c2c(F)cccc12)c1cccc(Cl)c1,–,26,35000,29,130,> 10000,–,–,–
Cc1ncsc1C(=O)N(Cc1ccnc2c(F)cccc12)c1cccc(Cl)c1,< 50,> 100000,–,–,–,–,–,–,–
Cc1cccc(N(Cc2cc(=O)[nH]c3c(F)cccc23)C(=O)c2scnc2C)c1,–,100,> 100000,–,–,> 10000,< 50,< 50,–
O=C(c1ccco1)N(Cc1cc(=O)[nH]c2c(F)cccc12)c1ccccc1,–,1100,> 100000,–,–,> 10000,< 50,< 50,–
Cc1noc(C)c1C(=O)N(Cc1cc(=O)[nH]c2c(F)c(F)ccc12)c1cccc(Cl)c1,–,3,1200,67,22,97,–,–,–
Cc1ncsc1C(=O)N(Cc1cc(=O)[nH]c2ccccc12)c1cccc(Cl)c1,–,170,> 100000,–,–,> 10000,< 50,< 50,–
Cc1ncsc1C(=O)N(Cc1c[n+]([O-])cc2c(F)cccc12)c1cccc(Cl)c1,–,87,–,20,660,–,–,–,39
